The values that follow come from ChEMBL document CHEMBL2401619, “Novel small molecule inhibitors targeting the "switch region" of bacterial RNAP: structure-based optimization of a virtual screening hit” (Eur J Med Chem, 2013).

Assay [1] relates to Escherichia coli. The assay is described as follows: Inhibition of Escherichia coli RNAP assessed as incorporation of [5,6-3H]UTP at 50 uM preincubated for 10 mins followed by DNA template and ATP, CTP, GTP, UTP, [5,6-3H]UTP addition measured after 10 mins by scintillation counting analysis relative to control. In short, it runs like this:
(§1)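 Purchased E. coli RNAP holoenzyme (1 unit, 0.5 µg) with 40 mM Tris-HCl pH 7.5, 150 mM KCl, 10 mM MgCl2, 10 mM DTT, 0.1% CHAPS, RNase inhibitor and compound in 2% DMSO final, preincubated 10 min at 25 °C. Reaction started with religated pcDNA3.1 template (3500 ng), 400 µM ATP/CTP/GTP, 100 µM UTP and 60 nCi [3H]-UTP, then run 10 min at 37 °C. TCA-precipitated RNA counted by scintillation and compared with DMSO controls.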

Assay [2] has as its system Staphylococcus aureus. The assay is described as follows: Antibacterial activity against Staphylococcus aureus subsp. aureus Newman assessed as growth inhibiiton after 18 hrs. It counts as functional. In short, it runs like this:
(§2)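 Broth dilution in LB, start OD600 0.03, compounds predissolved in DMSO (max 1% final), serial dilutions 0.02–100 µg/mL tested in duplicate. Incubation 18 h, 37 °C, 50 rpm (200 rpm for PAO1). OD read at start and after incubation. MIC is the lowest concentration with no detectable growth. Values are means of two independent runs, three if MIC <10 µg/mL.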

Assay [3] is described as follows: Antibacterial activity against Bacillus subtilis subsp. subtilis assessed as growth inhibiiton after 18 hrs. Type of assay: functional. In short, it runs like this:
as §2

In assay [4] the test system is Pseudomonas aeruginosa. Briefly: Antibacterial activity against Pseudomonas aeruginosa PAO1 assessed as growth inhibiiton after 18 hrs. Conditions: PAO1, 18 h. Type of assay: functional. In short, it runs like this:
as §2

Assay [5] has as its system Escherichia coli. The assay is described as follows: Antibacterial activity against Escherichia coli K-12 assessed as growth inhibiiton after 18 hrs. Type of assay: functional. Conditions: K-12, 18 h. In short, it runs like this: as §2
Assay [6] has as its system Escherichia coli. Briefly: Antibacterial activity against Escherichia coli expressing ToLC mutant assessed as growth inhibiiton after 18 hrs. Type of assay: functional. In short, it runs like this: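 E. coli TolC (efflux-defective) in LB, start OD600 0.03, compounds predissolved in DMSO (max 1% final); serial dilutions, final 0.02–100 µg/mL, each concentration in duplicate. OD read at compound addition and after 18 h at 37 °C, 50 rpm. MIC = lowest concentration with no detectable growth; mean of two independent runs (three if MIC < 10 µg/mL).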

For assay [7], the system named is Escherichia coli. The assay is described as follows: Inhibition of RNAP in Escherichia coli expressing ToLC mutant assessed as reduction of RNA level at 100 uM after 40 mins by whole cell assay in presence of [3H]-uridine relative to control. In short, it runs like this:
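E. coli TolC grown in LB. 3H-uridine (1 µCi/mL) added in log phase, 3 min before compound (100 µM, 0.5% DMSO). 300 µL culture harvested 40 min later and precipitated with 2 volumes of 10% TCA for 45 min at 4 °C. Precipitate collected on glass-fibre filters and radioactivity counted.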

The nature of assay [8]: Inhibition of Escherichia coli RNAP assessed as incorporation of [5,6-3H]UTP preincubated for 10 mins followed by DNA template and ATP, CTP, GTP, UTP, [5,6-3H]UTP addition measured after 10 mins by scintillation counting analysis. In short, it runs like this: as §1
Assay [9] relates to Escherichia coli. Briefly: Reduction of resistance frequencies in Escherichia coli expressing ToLC mutant at 2 x MIC after 16 hrs relative to rifampicin, myxopyronin. Type of assay: functional. In short, it runs like this:
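E. coli TolC cell count per mL set by plating dilutions on LB agar and counting colonies. […] Resistance frequency derived from the threshold inoculum at which growth (resistance) appeared.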

In brackets after ≈: the same amount, converted by molar mass.

`CCOC(=O)c1c(NC(=O)Nc2ccccc2)sc2c1CCCCCC2` [UREIDOTHIOPHENE]: the inhibition in assay [1] was 2%.
Consider `CCN(Cc1ccccc1)C(=O)Nc1cc(-c2ccc(Cl)c(Cl)c2)sc1C(=O)O`, for which the MIC is 8 µg/mL (≈ 17.8 µM) in assay [2]; 11 µg/mL (≈ 24.5 µM) in assay [3]; > 25 µg/mL in assay [4]; > 25 µg/mL in assay [5]; 10 µg/mL (≈ 22.3 µM) in [6]. In addition, in [7], the inhibition is 60%. In addition, the IC50 in assay [8] worked out at 22 µM. In [8], the pIC50 turned out to be 4.66.
As to `CCN(Cc1ccccc1)C(=O)Nc1cc(-c2cccc(Cl)c2)sc1C(=O)O`, in assay [9], the “fold change (FC)” value was >500. The MIC is 21 µg/mL (≈ 50.6 µM) in assay [2]; 12 µg/mL (≈ 28.9 µM) in assay [3]; > 100 µg/mL in [4]; > 100 µg/mL in [5]; 9 µg/mL (≈ 21.7 µM) in assay [6]. The IC50 in [8] turned out to be 72 µM. In assay [8], the pIC50 came out at 4.14.

Usually inhibition stands for the share of the control response that was lost under treatment. The term MIC denotes the smallest concentration in the dilution series that meets the test's criterion for growth inhibition. A word on the IC50: it is the concentration at which inhibition is half-maximal. As a reminder, the pIC50 is the IC50 on a negative log10 scale, so that one unit is a factor of ten.
